Measurements published in ChEMBL document CHEMBL1149444, “Discovery of imidazo[1,2-b][1,2,4]triazines as GABA(A) alpha2/3 subtype selective agonists for the treatment of anxiety” (J Med Chem, 2006).

Experiments:
[1] = target: T1, GABA-A receptor; alpha-1/beta-3/gamma-2 (Homo sapiens, UniProt P14867+P18507+P28472); assay: Displacement of [3H]Ro 15-1788 from recombinant human GABAA alpha-1 receptor plus beta3gamma2 expressed in L(tk-) cells; format: cell-based
T1 sequence (P14867 whole entry): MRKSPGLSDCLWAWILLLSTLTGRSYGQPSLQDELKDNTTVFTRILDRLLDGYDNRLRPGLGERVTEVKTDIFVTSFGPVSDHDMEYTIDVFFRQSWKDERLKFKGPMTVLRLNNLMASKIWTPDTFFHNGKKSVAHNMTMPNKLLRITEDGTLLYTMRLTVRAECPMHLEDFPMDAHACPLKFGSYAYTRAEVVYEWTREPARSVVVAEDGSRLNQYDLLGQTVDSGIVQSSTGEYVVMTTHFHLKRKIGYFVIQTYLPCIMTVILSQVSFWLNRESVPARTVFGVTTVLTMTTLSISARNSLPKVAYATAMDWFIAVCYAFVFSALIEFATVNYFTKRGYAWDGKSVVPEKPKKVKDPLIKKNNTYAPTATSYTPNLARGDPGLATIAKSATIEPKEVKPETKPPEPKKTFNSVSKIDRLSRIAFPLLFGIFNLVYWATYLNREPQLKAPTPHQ
T1 sequence (P18507 whole entry): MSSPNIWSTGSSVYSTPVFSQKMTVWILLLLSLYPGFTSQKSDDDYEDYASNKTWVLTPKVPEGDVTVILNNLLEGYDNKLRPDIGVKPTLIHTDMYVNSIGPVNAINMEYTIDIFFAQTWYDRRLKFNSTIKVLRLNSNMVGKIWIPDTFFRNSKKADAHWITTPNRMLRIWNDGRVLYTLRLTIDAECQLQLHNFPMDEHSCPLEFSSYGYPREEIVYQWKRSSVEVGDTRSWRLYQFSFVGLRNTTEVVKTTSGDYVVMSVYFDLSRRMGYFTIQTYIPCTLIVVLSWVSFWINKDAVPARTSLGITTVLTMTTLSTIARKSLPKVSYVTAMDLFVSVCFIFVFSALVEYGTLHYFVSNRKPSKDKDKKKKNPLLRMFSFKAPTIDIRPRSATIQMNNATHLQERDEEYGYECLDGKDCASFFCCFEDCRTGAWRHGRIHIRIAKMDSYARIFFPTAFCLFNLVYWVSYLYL
T1 sequence (P28472 whole entry): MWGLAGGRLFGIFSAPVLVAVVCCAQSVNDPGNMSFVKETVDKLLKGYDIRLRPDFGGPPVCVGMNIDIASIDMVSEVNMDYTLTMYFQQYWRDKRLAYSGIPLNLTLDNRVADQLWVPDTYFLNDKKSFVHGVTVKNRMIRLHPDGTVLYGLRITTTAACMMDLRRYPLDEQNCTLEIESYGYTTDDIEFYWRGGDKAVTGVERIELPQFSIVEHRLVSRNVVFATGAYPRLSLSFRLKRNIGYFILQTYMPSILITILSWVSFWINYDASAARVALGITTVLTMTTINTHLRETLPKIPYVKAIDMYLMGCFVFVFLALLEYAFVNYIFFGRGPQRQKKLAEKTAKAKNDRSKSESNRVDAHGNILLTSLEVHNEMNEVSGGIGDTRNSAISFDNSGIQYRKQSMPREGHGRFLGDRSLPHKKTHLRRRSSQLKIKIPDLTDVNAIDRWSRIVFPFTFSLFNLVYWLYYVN

[2] = target: T2, GABA-A receptor; alpha-2/beta-3/gamma-2 (Homo sapiens, UniProt P18507+P28472+P47869); assay: Displacement of [3H] Ro15-1788 from recombinant human GABAA alpha2 receptor plus beta-3-gamma-2 expressed in L(tk-) cells; format: cell-based
T2 sequence (P18507 whole entry): T1 sequence (P18507 whole entry)
T2 sequence (P28472 whole entry): T1 sequence (P28472 whole entry)
T2 sequence (P47869 whole entry): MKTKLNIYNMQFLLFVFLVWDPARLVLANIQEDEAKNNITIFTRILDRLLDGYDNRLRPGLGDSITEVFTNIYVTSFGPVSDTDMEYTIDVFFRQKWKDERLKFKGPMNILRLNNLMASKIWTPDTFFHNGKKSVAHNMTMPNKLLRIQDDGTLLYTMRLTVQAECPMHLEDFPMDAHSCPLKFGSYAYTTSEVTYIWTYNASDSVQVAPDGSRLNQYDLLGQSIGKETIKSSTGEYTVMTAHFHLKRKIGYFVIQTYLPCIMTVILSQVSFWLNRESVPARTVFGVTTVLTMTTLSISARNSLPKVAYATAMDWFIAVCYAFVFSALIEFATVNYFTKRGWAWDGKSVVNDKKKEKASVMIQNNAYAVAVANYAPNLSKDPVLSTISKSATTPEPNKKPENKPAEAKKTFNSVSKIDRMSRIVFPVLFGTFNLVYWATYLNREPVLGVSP

[3] = target: T3, GABA-A receptor; alpha-3/beta-3/gamma-2 (Homo sapiens) (UniProt P18507+P28472+P34903); assay: Efficacy against recombinant human GABAA alpha3 receptor plus beta-3-gamma-2 expressed in L(tk-) cells by whole cell patch clamp method relative to chlordiazepoxide; format: functional, cell-based
Procedure, shortened: (§1)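 Whole-cell patch clamp on L(tk-) cells stably expressing the receptor (alpha plus beta3gamma2). GABA applied at an EC20-equivalent concentration. Modulation of the current measured with increasing test concentrations. Efficacy expressed relative to the maximal chlordiazepoxide response (set at 1.00) or as a percentage.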

[4] = target: T4, GABA-A receptor; alpha-1/beta-3/gamma-2 (Homo sapiens) (UniProt P14867+P18507+P28472); assay: Efficacy against recombinant human GABAA alpha-1 receptor plus beta3gamma2 expressed in L(tk-) cells by whole cell patch clamp method; format: functional, cell-based; procedure, shortened: as §1
[5] = Plasma clearance in rat at 1 mg/kg, iv or 1 mg/kg, po; format: ADME, organism-based
Procedure, shortened: (§2)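 Rat pharmacokinetics after dosing at 1 mg/kg iv and 1 mg/kg po. Plasma clearance in mL/min/kg, half-life in h and volume of distribution in L/kg.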

[6] = Half life in rat at 1 mg/kg, […] 1 mg/kg, po; format: ADME, organism-based; conditions: in vivo; procedure, shortened: as §2
[7] = target: T4, GABA-A receptor; alpha-1/beta-3/gamma-2 (Homo sapiens); assay: Efficacy against recombinant human GABAA alpha1 receptor plus beta3gamma2 expressed in L(tk-) cells by whole cell patch clamp method relative to chlordiazepoxide; format: functional, cell-based; procedure, shortened: as §1
[8] = Volume of distribution in rat at 1 mg/kg, iv or 1 mg/kg, po; format: ADME, organism-based; conditions: in vivo, read-out: Vdss; procedure, shortened: as §2
[9] = Oral bioavailability in rat at 1 mg/kg, iv or 1 mg/kg, po; format: ADME, organism-based; conditions: in vivo
Procedure, shortened: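 Pharmacokinetics in rat, dog or rhesus after 1 mg/kg iv and 1 mg/kg po dosing. Plasma clearance (mL/min/kg), half-life (h), volume of distribution (L/kg) and oral bioavailability (%) were derived.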

[10] = target: T4, GABA-A receptor; alpha-1/beta-3/gamma-2 (Homo sapiens); assay: Efficacy against recombinant human GABAA alpha1 receptor plus beta-3-gamma-2 expressed in L(tk-) cells by modulation of chloride ion flux relative to chlordiazepoxide; format: functional, cell-based
Procedure, shortened: (§3)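 Same L(tk-) lines expressing beta3gamma2 with alpha1 or alpha3. 36Cl ion flux evoked by an EC20-equivalent concentration of GABA, measured in the presence of about 1000 x Ki of test compound. Efficacy expressed relative to the maximal chlordiazepoxide response (1.00). Mean of at least seven independent experiments.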

[11] = target: T3, GABA-A receptor; alpha-3/beta-3/gamma-2 (Homo sapiens); assay: Efficacy against recombinant human GABAA alpha-3 receptor plus beta3gamma2 expressed in L(tk-) cells by modulation of chloride ion flux relative to chlordiazepoxide; format: functional, cell-based; procedure, shortened: as §3

| Compound | Ki [1] | Ki [2] | Efficacy [3] | Efficacy [4] | clearance [5] | half-life [6] | Efficacy [7] | Vd [8] | bioavailability [9] | Efficacy [10] | Efficacy [11] |
| --- | --- | --- | --- | --- | --- | --- | --- | --- | --- | --- | --- |
| Cc1cnn2c(-c3cccc(-c4ccccc4C#N)c3)cnc2n1 | 1.5 nM | 1.2 nM | 34% | -21% | – | – | – | – | – | – | – |
| CC(C)(O)c1cnn2c(-c3ccc(F)c(-c4c(F)cc(F)cc4C#N)c3)cnc2n1 | 0.15 nM | 1 nM | 37% | – | 1 mL/min/kg | 69 h | 0% | 5.8 L/kg | 64% | – | – |
| Cc1cnn2c(-c3cccc(-c4ccccc4C#N)c3)cnc2c1 | 13 nM | 19 nM | – | – | – | – | – | – | – | -20% | 26% |
| Cc1ccn2c(-c3cccc(-c4ccccc4C#N)c3)cnc2n1 | 0.4 nM | 0.4 nM | 69% | – | – | – | 7% | – | – | – | – |
| Cc1ccn2c(-c3cccc(-c4ccccc4C#N)c3)cnc2c1 | – | 3.7 nM | 55% | -10% | – | – | – | – | – | – | – |
| CCO/N=C(\C)c1ccc2c(c1)ncn2-c1cccc(-c2cccnc2)c1 | 2 nM | 14 nM | 99% | – | – | – | 40% | – | – | – | – |
| N#Cc1cc(F)ccc1-c1cc(-c2cnc3nc(C(F)(F)F)cnn23)ccc1F | 0.25 nM | 0.8 nM | -6% | -13% | – | – | – | – | – | – | – |
| CC(C)(O)c1cnn2c(-c3ccc(F)c(-c4ccc(F)cc4C#N)c3)cnc2n1 | 1.2 nM | 2.1 nM | 43% | -15% | 1.1 mL/min/kg | 38 h | – | 3.4 L/kg | – | – | – |
| N#Cc1cc(F)ccc1-c1cc(-c2cnc3nc(C(F)(F)F)ccn23)ccc1F | – | 0.73 nM | 25% | – | – | – | -3% | – | – | – | – |
| CC(C)(O)c1ccn2c(-c3ccc(F)c(-c4cccnc4)c3)cnc2n1 | – | 4 nM | – | – | – | – | 6% | – | – | – | – |
| CN1C(=O)CN=C(c2ccccc2)c2cc(Cl)ccc21 | – | – | 80% | – | – | – | 93% | – | – | – | – |
